Tb MetRS inh = Trypanosoma brucei MetRS inhibition; purified T. brucei MetRS, ATP depletion, Kinase-Glo luminescence; inhibition, % at 11.9 µM; 360,000 compounds, 0.4% hits; AID 624268;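 active = inhibition above a per-plate cutoff of the control wells' mean inhibition plus 3 SD, cut at about 5.5% in these data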
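Dosing: 11.9 µM compound single dose, 0.9% DMSO; Assay system: purified T. brucei MetRS enzyme; Measured by: Kinase-Glo luciferase luminescence reporting remaining unconsumed ATP; Schedule: 15 min plus 2 h at 25 °C.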
PDI turbidity = PDI (human) enzyme inhibition. inhibition, % at 10 µM. 350,000 compounds, 0.052% hits. PDI insulin aggregation turbidity, A650, 90 min. P07237;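 active = mean inhibition across replicates of 30% or more, whatever share of single replicates reach that level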
Target sequence (P07237 whole entry, looked up): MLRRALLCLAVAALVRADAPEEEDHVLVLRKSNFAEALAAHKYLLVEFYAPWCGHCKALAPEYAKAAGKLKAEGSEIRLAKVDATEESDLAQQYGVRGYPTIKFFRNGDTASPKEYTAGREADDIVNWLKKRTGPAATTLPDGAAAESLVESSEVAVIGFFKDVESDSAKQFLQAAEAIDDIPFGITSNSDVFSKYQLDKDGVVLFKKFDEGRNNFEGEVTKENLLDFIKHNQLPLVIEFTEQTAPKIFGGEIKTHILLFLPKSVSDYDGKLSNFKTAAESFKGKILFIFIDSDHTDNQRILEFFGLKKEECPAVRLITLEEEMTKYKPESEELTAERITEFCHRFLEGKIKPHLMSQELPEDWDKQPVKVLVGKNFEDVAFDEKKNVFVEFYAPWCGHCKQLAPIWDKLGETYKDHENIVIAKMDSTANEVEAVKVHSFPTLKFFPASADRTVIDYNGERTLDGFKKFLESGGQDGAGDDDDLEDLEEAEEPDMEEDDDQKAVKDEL
ERp5 block = blocks human ERp5 reductase activity on insulin. AID 651711. inhibition, % at 9.99 µM. 350,000 compounds, 0.05% hits. Q15084. ERp5 insulin aggregation, absorbance 650 nm, 90 min;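 active = mean replicate inhibition above about 25%, with every replicate also reaching it, limit read from the data, passing the limit was not always enough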
TbMetRS confirm = Trypanosoma brucei MetRS inhibition confirmed; shares compounds with Tb MetRS inh; T. brucei MetRS enzyme, luminescence (ATP depletion); 1,400 compounds, 93% hits; inhibition, % at 11.9 µM; AID 624412; in the data active = inhibition above about 7%
Jurkat tox = Jurkat T cell cytotoxicity for MetRS hits. shares compounds with Tb MetRS inh. inhibition, % at 8.3 µM. Jurkat cells viability, ATP luminescence. 1,400 compounds, 12% hits; in the data active = inhibition above about 15%
Tb MetRS inh FP = T. brucei MetRS inhibition, orthogonal assay | shares compounds with Tb MetRS inh | purified T. brucei MetRS, fluorescence polarization | inhibition, % at 11.9 µM | 1,400 compounds, 44% hits | AID 651607; in the data active = inhibition above about 17%
A number is an active result; 0 = inactive; - = no result given. An excerpt weighted towards active compounds, which were near 0.4% of everything screened.

SMILES	Tb MetRS inh	PDI turbidity	ERp5 block	TbMetRS confirm	Jurkat tox	Tb MetRS inh FP
CCOC(=O)Cc1nnc(NC(=O)CSc2nnc3c(n2)[nH]c2ccccc23)s1	0	0	0	-	-	-
CN(C)C(=O)C[C@H]1CC[C@@H](NC(=O)c2ccc(F)cc2)[C@H](CO)O1	-	-	0	-	-	-
COc1cccc(N2CCN(c3ncnc4c3[nH]c3ccc(F)cc34)CC2C)c1 (configuration not stated)	8.5	0	-	12	95	0
Cc1ccc(N2CC(C(=O)NCc3ccc4c(c3)OCO4)CC2=O)cc1C (configuration not stated)	0	0	-	-	-	-
CN(CC(=O)Nc1ccc(Cl)c(C(F)(F)F)c1)C(=O)c1ccc(N2CCOCC2)c([N+](=O)[O-])c1	0	0	0	-	-	-
O=C(NC[C@H]1CC[C@@H]2[C@@H](CN2S(=O)(=O)c2ccccc2[N+](=O)[O-])O1)C1CCCC1	-	-	0	-	-	-
c1ccc(CNc2nc(NCCc3ccncc3)c3sccc3n2)cc1	12	0	0	33	0	19
Cc1noc(C)c1S(=O)(=O)N(C)C[C@@H]1Oc2ccc(NC(=O)CCN3CCOCC3)cc2CC(=O)N([C@@H](C)CO)C[C@H]1C	-	-	0	-	-	-
O=C(c1ccc2c(c1)OCO2)C1CCCN(Cc2ccc3nsnc3c2)C1 (configuration not stated)	0	0	0	-	-	-
C[C@H](CO)N1C[C@H](C)[C@@H](CN(C)CC2CCCCC2)Oc2ccc(NC(=O)Nc3ccc(C(F)(F)F)cc3)cc2C1=O	-	-	0	-	-	-
CCNC(=O)[C@H]1[C@H](CO)[C@H]2Cn3c(cccc3=O)[C@@H]1N2C(=O)c1ccc(F)cc1	-	-	0	-	-	-
Cc1ccc(-c2ccccc2[C@H]2[C@@H](C#N)N(C(=O)Cc3cccnc3)[C@H]2CO)cc1	-	-	0	-	-	-
CC(C)(C)c1ccccc1NC(=O)c1ccc(-n2cncn2)c([N+](=O)[O-])c1	13.5	0	0	43.4	0	0
Cc1ccc(CNC(=O)COC(=O)c2c(C)noc2C)cc1	0	0	-	-	-	-
C[C@H](CO)N1C[C@H](C)[C@@H](CN(C)S(=O)(=O)c2ccc(F)cc2)Oc2ccc(NC(=O)Nc3ccc(C(F)(F)F)cc3)cc2C1=O	0	0	0	-	-	-
COC(=O)c1nnn(CC(=O)NC(=O)Nc2ccc(F)cc2)c1C(=O)OC	0	0	0	-	-	-
O=C(Nc1nc2ccccc2[nH]1)c1cccc(Cl)c1	0	0	0	-	-	-
O=C(NCc1nc2ccccc2[nH]1)C1=C[C@H](c2ccccc2)C[C@H](OCc2ccc(CO)cc2)O1	31	0	0	75	0	38
Cn1c(CN2CCCC(C(=O)c3ccc4c(c3)OCO4)C2)nc2ccccc21 (configuration not stated)	6.4	0	-	12	0	0
CCC(=O)N1[C@@H](CO)[C@@H]2c3ccccc3N(C(=O)c3cccc(OC)c3)C[C@@H]21	-	-	0	-	-	-
CCNC(=O)C[C@@H]1CC[C@@H]2[C@H](COc3ccc(NC(=O)c4ccc(F)c(F)c4)cc3C(=O)N2C)O1	-	-	0	-	-	-
C[C@H]1CN([C@@H](C)CO)C(=O)c2cc(NC(=O)Nc3ccccc3)ccc2O[C@@H]1CN(C)C(=O)Nc1cccc2ccccc12	-	-	0	-	-	-
CC=Cc1ccc2n(c1=O)C[C@H]1[C@H](CO)[C@@H](C(=O)N3CCCCC3)N(C(=O)CC)[C@@H]21 (mixture of isomers)	-	-	0	-	-	-
CCc1c(O)nc(SCC(=O)Nc2ccc(Br)cc2)n(-c2ccc(C)cc2)c1=O	6.4	0	0	22	0	0
c1ccc2[nH]c(CSc3nnc(-c4ccncc4)o3)nc2c1	0	0	-	-	-	-
SMILES	Tb MetRS inh	PDI turbidity	ERp5 block	TbMetRS confirm	Jurkat tox	Tb MetRS inh FP
c1ccc2c(c1)[nH]c1c(N3CCC4(CC3)OCCO4)ncnc12	0	0	-	-	-	-
Cc1ccccc1S(=O)(=O)N1C[C@H]2[C@@H](c3ccccc31)[C@@H](CO)N2C(=O)CC1CC1	-	-	0	-	-	-
COc1ccc(S(=O)(=O)N[C@@H]2CC[C@@H](CCn3cc(-c4cccc(F)c4)nn3)O[C@H]2CO)cc1	-	-	0	-	-	-
COc1ccc(/C(C#N)=C/c2cccnc2)cc1	6.1	0	0	15	0	0
O=C(CNc1cc(S(=O)(=O)N2CCOCC2)ccc1N1CCCC1)Nc1ccc(Cl)cc1	48	0	0	65	0	35
Cc1ccc(NC(=O)CN(C)C(=O)COC(=O)c2ccc(Cl)cc2O)cc1	6.8	0	0	64	0	39
COCC(=O)N1CCC2(CC1)CN(Cc1ccccc1F)[C@H](CO)c1[nH]c3cc(OC)ccc3c12	-	-	0	-	-	-
CCCNC(=O)Nc1ccc2c(c1)C(=O)N(C)[C@@H]1CC[C@@H](CC(=O)NCC3CCCCC3)O[C@H]1CO2	-	-	0	-	-	-
COc1ccc(NC(=O)Nc2ccc3c(c2)[C@@H]2C[C@H](CC(=O)N(C)C)O[C@@H](CO)[C@@H]2O3)cc1	-	-	0	-	-	-
O=S(=O)(c1ccc(-c2ccccc2)cc1)N1CCN(Cc2ccc(OCCO)cc2)CC1	-	-	0	-	-	-
COc1ccc2c3c([nH]c2c1)[C@H](CO)N(C(=O)C1CCCC1)CC31CCN(C(=O)NC(C)C)CC1	-	-	0	-	-	-
Cc1cc(Br)ccc1NC(=O)CNC(=O)c1ccc(-n2cncn2)c([N+](=O)[O-])c1	26.8	0	0	63.1	0	29.4
O=C(NCc1ccc2c(c1)OCO2)C1CC(=O)N(c2ccc(Cl)cc2)C1 (configuration not stated)	8.9	0	0	16	0	0
O=C(CNc1cc(S(=O)(=O)N2CCOCC2)ccc1NCC1CCCO1)Nc1cccc(F)c1 (configuration not stated)	14	0	0	9.1	0	0
COc1cccc(NC(=O)CN(C)C(=O)c2oc3c(ccc4ccccc43)c2C)c1	0	0	0	-	-	-
Cc1ccccc1S(=O)(=O)N1CC(=O)N2[C@H](CO)[C@@H](c3ccc(C#Cc4ccccc4)cc3)[C@@H]2C1	-	-	0	-	-	-
c1ccc2c(c1)CCN(c1ncnc3c1[nH]c1ccccc13)C2	13	0	-	9.1	46	0
C[C@@H]1CCCCO[C@@H](CN(C)C(=O)CCCN(C)C)[C@H](C)CN([C@H](C)CO)C(=O)c2cc(NC(=O)NC3CCCCC3)ccc2O1	-	-	0	-	-	-
COc1cccc(NC(=O)CSc2nnc3c(n2)[nH]c2ccc(C)cc23)c1	79.8	0	0	96.2	0	93.2
CC(CCc1ccccc1)NC(=O)c1ccc(-n2cncn2)c([N+](=O)[O-])c1 (configuration not stated)	25.6	0	0	54.9	0	30.7
C[C@H]1CN([C@@H](C)CO)C(=O)c2cc(NC(=O)Nc3ccc4c(c3)OCO4)ccc2O[C@@H]1CN(C)Cc1ccc(C(=O)O)cc1	-	-	0	-	-	-
CCCc1cn(CC[C@@H]2CC[C@H](NS(=O)(=O)c3ccccc3Cl)[C@@H](CO)O2)nn1	-	-	0	-	-	-
COC(=O)c1nnn(CC(=O)NC(=O)Nc2ccccc2)c1C(=O)OC	6.2	0	-	15	0	0
COc1cc(/C=C2\SC(=S)N(NS(=O)(=O)c3ccc(C)cc3)C2=O)cc(OC)c1OC	0	0	0	-	-	-
CCOc1ccc(CONS(=O)(=O)c2ccc(NC(C)=O)cc2)cc1Cl	42	0	0	67	0	57
